Assay results as given in ChEMBL document CHEMBL4251558, “Synthesis and preliminary antiproliferative activity of new pteridin-7(8H)-one derivatives” (Eur J Med Chem, 2018).
Calls of active or inactive are those of the source. No cut-off for these calls is given here.

Assays:
[1] = system: MKN-45; assay: Antiproliferative activity against human MKN45 cells assessed as decrease in cell viability after 48 hrs by MTT assay; assay type: functional, cell-based; settings: MKN-45, 48 h
Procedure, shortened: (§1)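 Cells in exponential growth seeded at 3000 per well and allowed 24 h. Medium then replaced with fresh medium holding a range of compound concentrations, followed by 48 h incubation. Viability read by MTT at 570 nm. IC50 is the concentration giving 50% inhibition of proliferation, reported as mean ± SD of three independent experiments.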

[2] = system: MGC-803; assay: Antiproliferative activity against human MGC803 cells assessed as decrease in cell viability after 48 hrs by MTT assay; assay type: functional, cell-based; settings: MGC-803, 48 h; procedure, shortened: as §1
[3] = system: ECa-109 cell line; assay: Antiproliferative activity against human EC109 cells assessed as decrease in cell viability after 48 hrs by MTT assay; assay type: functional, cell-based; settings: ECa-109, 48 h; procedure, shortened: as §1
[4] = system: NCI-H1650; assay: Antiproliferative activity against human NCI-H1650 cells assessed as decrease in cell viability after 48 hrs by MTT assay; assay type: functional, cell-based; settings: NCI-H1650, 48 h; procedure, shortened: as §1
[5] = system: MKN-45; assay: Induction of apoptosis in human MKN45 cells assessed as cell rounding at 4 to 8 uM after 24 hrs by Hoechst 33258 staining-based fluorescence microscopic method; assay type: functional
[6] = system: MKN-45; assay: Induction of apoptosis in human MKN45 cells assessed as chromatin shrinkage at 4 to 8 uM after 24 hrs by Hoechst 33258 staining-based fluorescence microscopic method; assay type: functional, cell-based
[7] = system: MKN-45; assay: Induction of apoptosis in human MKN45 cells assessed as formation of apoptotic bodies at 4 to 8 uM after 24 hrs by Hoechst 33258 staining-based fluorescence microscopic method; assay type: functional, cell-based
[8] = system: MKN-45; assay: Induction of apoptosis in human MKN45 cells after 24 hrs by Annexin V-FITC/propidium iodide staining-based flow-cytometric method; assay type: functional, cell-based
[9] = system: MKN-45; assay: Induction of apoptosis in human MKN45 cells assessed as early apoptotic cells at 2 uM after 24 hrs by Annexin V-FITC/propidium iodide staining-based flow-cytometric method (reference value: 1.31%); assay type: functional
[10] = system: MKN-45; assay: Induction of apoptosis in human MKN45 cells assessed as late apoptotic cells at 2 uM after 24 hrs by Annexin V-FITC/propidium iodide staining-based flow-cytometric method (reference value: 3.99%); assay type: functional
[11] = system: MKN-45; assay: Induction of apoptosis in human MKN45 cells assessed as necrotic cells at 2 uM after 24 hrs by Annexin V-FITC/propidium iodide staining-based flow-cytometric method (reference value: 3.86%); assay type: functional
[12] = system: MKN-45; assay: Induction of apoptosis in human MKN45 cells assessed as viable cells at 2 uM after 24 hrs by Annexin V-FITC/propidium iodide staining-based flow-cytometric method (reference value: 90.8%); assay type: functional; settings: MKN-45, 24 h, read-out: Activity
[13] = system: MKN-45; assay: Induction of apoptosis in human MKN45 cells assessed as early apoptotic cells at 4 uM after 24 hrs by Annexin V-FITC/propidium iodide staining-based flow-cytometric method (reference value: 1.31%); assay type: functional
[14] = system: MKN-45; assay: Induction of apoptosis in human MKN45 cells assessed as late apoptotic cells at 4 uM after 24 hrs by Annexin V-FITC/propidium iodide staining-based flow-cytometric method (reference value: 3.99%); assay type: functional
[15] = system: MKN-45; assay: Induction of apoptosis in human MKN45 cells assessed as necrotic cells at 4 uM after 24 hrs by Annexin V-FITC/propidium iodide staining-based flow-cytometric method (reference value: 3.86%); assay type: functional
[16] = system: MKN-45; assay: Induction of apoptosis in human MKN45 cells assessed as viable cells at 4 uM after 24 hrs by Annexin V-FITC/propidium iodide staining-based flow-cytometric method (reference value: 90.8%); assay type: functional; settings: MKN-45, 24 h, read-out: Activity
[17] = system: MKN-45; assay: Induction of apoptosis in human MKN45 cells assessed as early apoptotic cells at 8 uM after 24 hrs by Annexin V-FITC/propidium iodide staining-based flow-cytometric method (reference value: 1.31%); assay type: functional
[18] = system: MKN-45; assay: Induction of apoptosis in human MKN45 cells assessed as late apoptotic cells at 8 uM after 24 hrs by Annexin V-FITC/propidium iodide staining-based flow-cytometric method (reference value: 3.99%); assay type: functional
[19] = system: MKN-45; assay: Induction of apoptosis in human MKN45 cells assessed as necrotic cells at 8 uM after 24 hrs by Annexin V-FITC/propidium iodide staining-based flow-cytometric method (reference value: 3.86%); assay type: functional
[20] = system: MKN-45; assay: Induction of apoptosis in human MKN45 cells assessed as viable cells at 8 uM after 24 hrs by Annexin V-FITC/propidium iodide staining-based flow-cytometric method (reference value: 90.8%); assay type: functional; settings: MKN-45, 24 h, read-out: Activity
[21] = system: MKN-45; assay: Induction of apoptosis in human MKN45 cells assessed as upregulation of Bax expression after 24 hrs by Western blot method; assay type: functional, cell-based
Procedure, shortened: (§2)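 MKN-45 cells treated with a range of concentrations for 24 h. Cells lysed in RIPA buffer with protease inhibitors, and protein measured by BCA assay. Lysates run on SDS-PAGE and transferred to nitrocellulose. Membranes blocked in 5% skim milk for 2 h at RT, incubated with primary antibodies overnight at 4 °C, then secondary antibody (1:5000) for 2 h at RT. Detection by ECL on film.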

[22] = system: MKN-45; assay: Induction of apoptosis in human MKN45 cells assessed as downregulation of Bcl-2 expression at 4 to 16 uM after 24 hrs by Western blot method; assay type: functional, cell-based; procedure, shortened: as §2
[23] = system: MKN-45; assay: Induction of apoptosis in human MKN45 cells assessed as cleavage of caspases-3 after 24 hrs by Western blot method; assay type: functional, cell-based; procedure, shortened: as §2
[24] = system: MKN-45; assay: Induction of apoptosis in human MKN45 cells assessed as cleavage of caspases-9 after 24 hrs by Western blot method; assay type: functional, cell-based; procedure, shortened: as §2
[25] = system: MKN-45; assay: Cell cycle arrest in human MKN45 cells assessed as accumulation at G2/M phase after 24 hrs by propidium iodide staining-based flow cytometric method; assay type: functional
Procedure, shortened: (§3)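 MKN-45 cells exposed to compound at 0, 2, 4 or 8 µM for 24 h. Cells then fixed and stained with PI, and DNA content analysed by flow cytometry to give phase distribution. Run three times; a representative experiment is shown.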

[26] = system: MKN-45; assay: Cell cycle arrest in human MKN45 cells assessed as accumulation at G1 phase at 2 uM after 24 hrs by propidium iodide staining-based flow cytometric method (reference value: 58.2%); assay type: functional; procedure, shortened: as §3
[27] = system: MKN-45; assay: Cell cycle arrest in human MKN45 cells assessed as accumulation at G2/M phase at 2 uM after 24 hrs by propidium iodide staining-based flow cytometric method (reference value: 1.62%); assay type: functional; procedure, shortened: as §3
[28] = system: MKN-45; assay: Cell cycle arrest in human MKN45 cells assessed as accumulation at S phase at 2 uM after 24 hrs by propidium iodide staining-based flow cytometric method (reference value: 24.9%); assay type: functional; procedure, shortened: as §3
[29] = system: MKN-45; assay: Cell cycle arrest in human MKN45 cells assessed as accumulation at G1 phase at 4 uM after 24 hrs by propidium iodide staining-based flow cytometric method (reference value: 58.2%); assay type: functional; procedure, shortened: as §3
[30] = system: MKN-45; assay: Cell cycle arrest in human MKN45 cells assessed as accumulation at G2/M phase at 4 uM after 24 hrs by propidium iodide staining-based flow cytometric method (reference value: 1.62%); assay type: functional; procedure, shortened: as §3
[31] = system: MKN-45; assay: Cell cycle arrest in human MKN45 cells assessed as accumulation at S phase at 4 uM after 24 hrs by propidium iodide staining-based flow cytometric method (reference value: 24.9%); assay type: functional; procedure, shortened: as §3
[32] = system: MKN-45; assay: Cell cycle arrest in human MKN45 cells assessed as accumulation at G1 phase at 8 uM after 24 hrs by propidium iodide staining-based flow cytometric method (reference value: 58.2%); assay type: functional; procedure, shortened: as §3
[33] = system: MKN-45; assay: Cell cycle arrest in human MKN45 cells assessed as accumulation at G2/M phase at 8 uM after 24 hrs by propidium iodide staining-based flow cytometric method (reference value: 1.62%); assay type: functional; procedure, shortened: as §3
[34] = system: MKN-45; assay: Cell cycle arrest in human MKN45 cells assessed as accumulation at S phase at 8 uM after 24 hrs by propidium iodide staining-based flow cytometric method (reference value: 24.9%); assay type: functional; procedure, shortened: as §3

## CCCSc1nc(N2CCN(C)CC2)c2ncc(=O)n(Cc3ccco3)c2n1
[1]
  IC50: 11.6 µM
[2]
  IC50: > 64 µM
[3]
  IC50: 24 µM
[4]
  IC50: 54.9 µM

## CCCNc1nc(SCCC)nc2c1ncc(=O)n2Cc1ccccc1
[1]
  IC50: 39.2 µM
[2]
  IC50: > 64 µM
[3]
  IC50: > 64 µM
[4]
  IC50: > 64 µM

## CCCSc1nc(NCC2CCCCC2)c2ncc(=O)n(Cc3ccccc3)c2n1
[1]
  IC50: 21 µM
[2]
  IC50: 30.4 µM
[3]
  IC50: 36 µM
[4]
  IC50: > 64 µM

## CCCSc1nc(Nc2cc(OC)c(OC)c(OC)c2)c2ncc(=O)n(Cc3ccccc3)c2n1
[1]
  IC50: 14.2 µM
[2]
  IC50: 15 µM
[3]
  IC50: 38.7 µM
[4]
  IC50: 36.9 µM

## CCCSc1nc(N2CCN(Cc3ccccc3)CC2)c2ncc(=O)n(Cc3ccccc3)c2n1
[1]
  IC50: 15.4 µM
[2]
  IC50: 18.7 µM
[3]
  IC50: > 64 µM
[4]
  IC50: > 64 µM

## CCCSc1nc(NC2CC2)c2ncc(=O)n(Cc3ccccc3)c2n1
[1]
  IC50: 23.3 µM
[2]
  IC50: 43.7 µM
[3]
  IC50: 29.7 µM
[4]
  IC50: > 64 µM

## CCCSc1nc(N2CCN(C)CC2)c2ncc(=O)n(Cc3ccccc3)c2n1
[1]
  IC50: 4.32 µM
[2]
  IC50: 7.01 µM
[3]
  IC50: 9.85 µM
[4]
  IC50: 9.92 µM
[5]
  Activity: Active
[6]
  Activity: Active
[7]
  Activity: Active
[8]
  Activity: Dose-dependent effect
[9]
  Activity: 15.7%
[10]
  Activity: 11.3%
[11]
  Activity: 1.62%
[12]
  viability at 2 µM: 71.4%
[13]
  Activity: 9.91%
[14]
  Activity: 16%
[15]
  Activity: 1.02%
[16]
  viability at 4 µM: 73%
[17]
  Activity: 7.77%
[18]
  Activity: 23.1%
[19]
  Activity: 2.34%
[20]
  viability at 8 µM: 66.8%
[21]
  Activity: Dose-dependent effect
[22]
  Activity: Active
[23]
  Activity: Dose-dependent effect
[24]
  Activity: Dose-dependent effect
[25]
  Activity: Dose-dependent effect
[26]
  Activity: 42.2%
[27]
  Activity: 16.6%
[28]
  Activity: 20.2%
[29]
  Activity: 16.2%
[30]
  Activity: 29.2%
[31]
  Activity: 24%
[32]
  Activity: 6.91%
[33]
  Activity: 40.8%
[34]
  Activity: 25.7%

## CCCSc1nc(N2CCN(C)CC2)c2ncc(=O)n(CCCc3ccccc3)c2n1
[1]
  IC50: 9.97 µM
[2]
  IC50: 13.8 µM
[3]
  IC50: 18.3 µM
[4]
  IC50: > 64 µM

## Cc1nc(N2CCN(C)CC2)c2ncc(=O)n(Cc3ccccc3)c2n1
[1]
  IC50: > 64 µM
[2]
  IC50: > 64 µM
[3]
  IC50: 39 µM
[4]
  IC50: > 64 µM

## CN1CCN(c2ncnc3c2ncc(=O)n3Cc2ccccc2)CC1
[1]
  IC50: > 64 µM
[2]
  IC50: > 64 µM
[3]
  IC50: 41.7 µM
[4]
  IC50: > 64 µM

## CCCSc1nc(Nc2ccccc2OC)c2ncc(=O)n(Cc3ccccc3)c2n1
[1]
  IC50: 14.7 µM
[2]
  IC50: 19.4 µM
[3]
  IC50: > 64 µM
[4]
  IC50: 51.8 µM

## CCCSc1nc(Nc2ccccc2)c2ncc(=O)n(Cc3ccccc3)c2n1
[1]
  IC50: 38.6 µM
[2]
  IC50: 36.6 µM
[3]
  IC50: 19 µM
[4]
  IC50: > 64 µM

## CCCSc1nc(N2CCOCC2)c2ncc(=O)n(Cc3ccccc3)c2n1
[1]
  IC50: > 64 µM
[2]
  IC50: 49.6 µM
[3]
  IC50: > 64 µM
[4]
  IC50: > 64 µM

## CCCSc1nc(N2CCN(C)CC2)c2ncc(=O)n(CC3CCCCC3)c2n1
[1]
  IC50: 17.9 µM
[2]
  IC50: 53.7 µM
[3]
  IC50: > 64 µM
[4]
  IC50: 51.8 µM

## CCCSc1nc(N2CCN(C)CC2)c2ncc(=O)n(CC(C)C)c2n1
[1]
  IC50: 16.8 µM
[2]
  IC50: 17.2 µM
[3]
  IC50: 37.5 µM
[4]
  IC50: 45.4 µM

## CCCSc1nc(N2CCN(C)CC2)c2ncc(=O)n(Cc3cccs3)c2n1
[1]
  IC50: 11.3 µM
[2]
  IC50: 16.4 µM
[3]
  IC50: 19.7 µM
[4]
  IC50: > 64 µM

## CCCSc1nc(N2CCSCC2)c2ncc(=O)n(Cc3ccccc3)c2n1
[1]
  IC50: > 64 µM
[2]
  IC50: 34.7 µM
[3]
  IC50: > 64 µM
[4]
  IC50: 54.8 µM

## CCCSc1nc(NCc2ccccc2)c2ncc(=O)n(Cc3ccccc3)c2n1
[1]
  IC50: > 64 µM
[2]
  IC50: 46.6 µM
[3]
  IC50: > 64 µM
[4]
  IC50: > 64 µM
